Data on 10 compounds can be found in ChEMBL document CHEMBL4229395, “Photoactivated 2,3-distyrylindoles kill multi-drug resistant bacteria” (Bioorg Med Chem Lett, 2018).

The source made the active and inactive calls. The calls are words filed in the database; no cut-off is given here.

Data set [1] has as its system Staphylococcus aureus. Briefly: Bactericidal activity against methicillin-resistant Staphylococcus aureus ATCC BAA-44 at 5 uM irradiated with white light for 2 mins and measured after overnight incubation by drip-streak plate method. Type of data set: functional, organism-based. The gist of the method:
(§1)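 MRSA ATCC BAA-44 cells incubated with a range of compound concentrations, then irradiated for 2 min with a white-light lamp or kept in the dark. Colonies were counted at the dilution giving 30–300 colonies. Each experiment had 3 replicates and was repeated in 3 independent experiments.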

Data set [2] in a line: Induction of singlet oxygen generation at 1285 nm at 10 uM. Type of data set: functional.
A short description of data set [3]: Dark toxicity against human MCF7 cells assessed as decrease in cell viability by MTT assay. Type of data set: cell-based. The gist of the method:
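MCF-7 breast adenocarcinoma cells were incubated with compound without light. Viability was read by MTT colorimetric assay, and IC50 was derived from the concentration–response.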
On the technique in general: Formazan colour is commonly taken as a measure of viable cells.

The subject of data set [4] is Staphylococcus aureus. Briefly: Bactericidal activity against methicillin-resistant Staphylococcus aureus ATCC BAA-44 at 30 nM irradiated with white light for 2 mins and measured after overnight incubation by drip-streak plate method relative to control. Type of data set: functional. Put shortly:
as §1

Data set [5] relates to Klebsiella pneumoniae. Kind of data set: Bactericidal activity against carbapenem-resistant Klebsiella pneumoniae ATCC BAA-2146 at 2 ug/ml incubated under dark condition. In kind it is ADME, organism-based.
Data set [6] concerns Escherichia coli. Kind of data set: Bactericidal activity against Escherichia coli ATCC 25922 at 2 ug/ml incubated under dark condition. Type of data set: ADME, organism-based.
Data set [7] has as its system Pseudomonas aeruginosa. Briefly: Bactericidal activity against Pseudomonas aeruginosa ATCC BAA-2114 at 2 ug/ml incubated under dark condition. In kind it is ADME, organism-based.
The test system of data set [8] is Acinetobacter baumannii. Briefly: Bactericidal activity against Acinetobacter baumannii ATCC BAA1797 at 1.25 ug/ml incubated under dark condition. Type of data set: ADME, organism-based.
Data set [9] deals with Escherichia coli. Kind of data set: Bactericidal activity against Escherichia coli ATCC 25922 at 5 uM in presence of light and polymyxin E relative to control. In kind it is functional.
Data set [10] relates to Staphylococcus aureus. Kind of data set: Bactericidal activity against Staphylococcus aureus ATCC 29213 at 1 uM incubated under dark condition. Type of data set: ADME, organism-based.
Data set [11] relates to Enterococcus faecalis. Kind of data set: Bactericidal activity against Enterococcus faecalis ATCC 51299 at 1 uM in presence of light. In kind it is functional, organism-based.
Data set [12] has as its system Acinetobacter baumannii. Briefly: Bactericidal activity against Acinetobacter baumannii ATCC BAA1797 at 1.25 ug/ml in presence of light. In kind it is functional, organism-based.
Data set [13] has as its system Staphylococcus aureus. Kind of data set: Bactericidal activity against methicillin-resistant Staphylococcus aureus ATCC BAA1717 at 1 uM in presence of light. In kind it is functional, organism-based.
Data set [14] has as its system Escherichia coli. Kind of data set: Bactericidal activity against Escherichia coli ATCC 25922 at 5 uM incubated under dark condition. Type of data set: ADME, organism-based.
In data set [15] the test system is Acinetobacter baumannii. Kind of data set: Bactericidal activity against Acinetobacter baumannii ATCC BAA1797 at 5 uM in presence of light and polymyxin E relative to control. Type of data set: functional.
Data set [16] has as its system Klebsiella pneumoniae. Briefly: Bactericidal activity against carbapenem-resistant Klebsiella pneumoniae ATCC BAA-2146 at 5 uM in presence of light. In kind it is functional, organism-based.
Data set [17] concerns Streptococcus mutans. Kind of data set: Bactericidal activity against Streptococcus mutans Ward's 85W 2357 at 1 uM in presence of light. In kind it is functional, organism-based.
The test system of data set [18] is Escherichia coli. Kind of data set: Bactericidal activity against Escherichia coli ATCC 25922 at 5 uM incubated under dark condition in presence of polymyxin E. Type of data set: ADME, organism-based.
In data set [19] the test system is Acinetobacter baumannii. Briefly: Bactericidal activity against Acinetobacter baumannii ATCC BAA1797 at 5 uM incubated under dark condition. In kind it is ADME, organism-based.
The test system of data set [20] is Staphylococcus aureus. Kind of data set: Bactericidal activity against Staphylococcus aureus ATCC 29213 at 1 uM in presence of light. Type of data set: functional, organism-based.
Data set [21] relates to Klebsiella pneumoniae. Briefly: Bactericidal activity against carbapenem-resistant Klebsiella pneumoniae ATCC BAA-2146 at 5 uM incubated under dark condition. Type of data set: ADME, organism-based.
For data set [22], the system named is Staphylococcus aureus. Briefly: Bactericidal activity against methicillin-resistant Staphylococcus aureus ATCC BAA-44 incubated under dark condition and measured after overnight incubation by drip-streak plate method. In kind it is ADME, organism-based. The conditions noted are these: in vitro. Put shortly:
as §1

In data set [23] the test system is Streptococcus pyogenes. Kind of data set: Bactericidal activity against Streptococcus pyogenes ATCC 8133 at 1 uM incubated under dark condition. Type of data set: ADME, organism-based. The gist of the method: (§2)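 Bacterial suspensions (about 10^8 CFU/mL) were incubated with the compound at a range of concentrations and kept in the dark, the unirradiated control for a 2 min white-light exposure. Samples were diluted 10-fold, drip-streaked on TSA and incubated overnight at 37 °C. Colonies were counted at the dilution giving 30–300 colonies.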

Data set [24] concerns Streptococcus pyogenes. Briefly: Bactericidal activity against Streptococcus pyogenes ATCC 8133 at 1 uM in presence of light. In kind it is functional, organism-based.
The test system of data set [25] is Staphylococcus aureus. Briefly: Disruption of cell membrane in methicillin-resistant Staphylococcus aureus ATCC BAA-44 at 10 uM incubated under dark condition by propidium iodide staining-based assay. Type of data set: organism-based. Put shortly: (§3)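 MRSA ATCC BAA-44 cells were treated with compound with or without light, then stained with propidium iodide. Red PI fluorescence marks membrane disruption; green fluorescence comes from the compound. Phenylarsine oxide was the positive control.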

The subject of data set [26] is Staphylococcus aureus. Kind of data set: Bactericidal activity against methicillin-resistant Staphylococcus aureus ATCC BAA-44 at 1 uM irradiated with white light through mask for 2 mins and measured after overnight incubation. Type of data set: functional, organism-based. The gist of the method: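 MRSA ATCC BAA-44 cells were pre-treated with compound at 1 μM and spread over an agar plate. The plate was irradiated with white light through a mask for 2 min, incubated overnight at 37 °C and photographed to show where colonies grew.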

Data set [27] relates to Pseudomonas aeruginosa. Kind of data set: Bactericidal activity against Pseudomonas aeruginosa ATCC BAA-2114 at 2 ug/ml in presence of light. Type of data set: functional, organism-based.
Data set [28] has as its system Escherichia coli. Kind of data set: Bactericidal activity against Escherichia coli ATCC 25922 at 5 uM in presence of light. Type of data set: functional, organism-based.
The subject of data set [29] is Pseudomonas aeruginosa. Kind of data set: Bactericidal activity against Pseudomonas aeruginosa ATCC BAA-2114 at 5 uM in presence of light and polymyxin E. In kind it is functional, organism-based.
Data set [30] concerns Staphylococcus aureus. Kind of data set: Bactericidal activity against methicillin-resistant Staphylococcus aureus ATCC BAA-44 at 0.1 uM irradiated with white light for 2 mins and measured after overnight incubation by drip-streak plate method relative to control. In kind it is functional. Put shortly: as §1
For data set [31], the system named is Enterococcus faecalis. Kind of data set: Bactericidal activity against Enterococcus faecalis ATCC 51299 at 1 uM incubated under dark condition. Type of data set: ADME, organism-based. The gist of the method:
as §2

Data set [32] concerns Staphylococcus aureus. Kind of data set: Disruption of cell membrane in methicillin-resistant Staphylococcus aureus ATCC BAA-44 at 10 uM in presence of light by propidium iodide staining-based assay. In kind it is functional, organism-based. The gist of the method: as §3
In data set [33] the test system is Staphylococcus aureus. Kind of data set: Disruption of cell membrane in methicillin-resistant Staphylococcus aureus ATCC BAA-44 incubated under dark condition by scanning electron microscopic method. In kind it is organism-based.
The test system of data set [34] is Pseudomonas aeruginosa. Kind of data set: Bactericidal activity against Pseudomonas aeruginosa ATCC BAA-2114 at 5 uM in presence of light. In kind it is functional, organism-based.
Data set [35] relates to Streptococcus mutans. Kind of data set: Bactericidal activity against Streptococcus mutans Ward's 85W 2357 at 1 uM incubated under dark condition. In kind it is ADME, organism-based. The gist of the method:
as §2

The test system of data set [36] is Klebsiella pneumoniae. Kind of data set: Bactericidal activity against carbapenem-resistant Klebsiella pneumoniae ATCC BAA-2146 at 5 uM in presence of light and polymyxin E. Type of data set: functional, organism-based.
Data set [37] deals with Escherichia coli. Kind of data set: Bactericidal activity against Escherichia coli ATCC 25922 at 2 ug/ml in presence of light. Type of data set: functional, organism-based.
Data set [38] in a line: Induction of singlet oxygen generation at 1210 nm. Type of data set: functional.
The test system of data set [39] is Staphylococcus aureus. Kind of data set: Disruption of cell membrane in methicillin-resistant Staphylococcus aureus ATCC BAA-44 in presence of light by scanning electron microscopic method. Type of data set: functional, organism-based.
The subject of data set [40] is Staphylococcus aureus. Kind of data set: Bactericidal activity against methicillin-resistant Staphylococcus aureus ATCC BAA-44 irradiated with white light for 2 mins and measured after overnight incubation by drip-streak plate method. In kind it is functional, organism-based. The gist of the method: as §1
The test system of data set [41] is Klebsiella pneumoniae. Kind of data set: Bactericidal activity against carbapenem-resistant Klebsiella pneumoniae ATCC BAA-2146 at 2 ug/ml in presence of light. In kind it is functional, organism-based.
The test system of data set [42] is Pseudomonas aeruginosa. Kind of data set: Bactericidal activity against Pseudomonas aeruginosa ATCC BAA-2114 at 5 uM incubated under dark condition. Type of data set: ADME, organism-based.
Data set [43] deals with Klebsiella pneumoniae. Briefly: Bactericidal activity against carbapenem-resistant Klebsiella pneumoniae ATCC BAA-2146 at 5 uM incubated under dark condition in presence of polymyxin E. In kind it is ADME, organism-based.
Data set [44] concerns Acinetobacter baumannii. Briefly: Bactericidal activity against Acinetobacter baumannii ATCC BAA1797 at 5 uM in presence of light. Type of data set: functional, organism-based.

With `Clc1cccc(/C=C/c2[nH]c3ccccc3c2/C=C/c2cccc(Cl)c2)c1`, the result in the data set on Staphylococcus aureus [1] was inactive.

As to `O=C1OC2(c3cc(I)c(O)c(I)c3Oc3c2cc(I)c(O)c3I)c2c(Cl)c(Cl)c(Cl)c(Cl)c21`, the result in [2] was Active.

Consider `CN(C)[C@@H]1C(O)=C(C(N)=O)C(=O)[C@@]2(O)C(O)=C3C(=O)c4c(O)cccc4[C@@](C)(O)[C@H]3C[C@@H]12` [TETRACYCLINE], for which, in data set [3], the 50% inhibitory concentration (IC50) was 41.6 µM.

Regarding `C(=C\c1[nH]c2ccccc2c1/C=C/c1ccccc1)/c1ccccc1`, the “fold change (FC)” value in the data set with Staphylococcus aureus [4] was 5.

`Fc1ccc(/C=C/c2[nH]c3ccccc3c2/C=C/c2ccc(F)cc2)cc1`: the result in the data set on Staphylococcus aureus [1] was inactive.

For `COc1ccc(/C=C/c2[nH]c3ccccc3c2/C=C/c2ccc(OC)cc2)cc1`, the outcome in the data set with Staphylococcus aureus [1] was inactive.

On to `Clc1ccccc1/C=C/c1[nH]c2ccccc2c1/C=C/c1ccccc1Cl`, for which, in the data set on Staphylococcus aureus [1], the result was Active.

COLISTIN: the Activity result with Klebsiella pneumoniae [5], in the data set with Escherichia coli [6], in the data set on Pseudomonas aeruginosa [7] and in the data set with Acinetobacter baumannii [8] was “Non-Toxic” in each case.

With `Clc1ccc(/C=C/c2[nH]c3ccccc3c2/C=C/c2ccc(Cl)cc2)cc1`, the Activity was 7 deltalog10CFU/ml in the data set with Escherichia coli [9]; “Non-Toxic” in the data set on Staphylococcus aureus [10]; “Non-Toxic” with Escherichia coli [14]; 7 deltalog10CFU/ml in the data set on Acinetobacter baumannii [15]; “Toxic” with Escherichia coli [18]; “Non-Toxic” in the data set on Acinetobacter baumannii [19]. Moreover, the Activity entry with Klebsiella pneumoniae [21] was “Non-Toxic”; with Staphylococcus aureus [22], “Dose-dependent effect”; in the data set with Streptococcus pyogenes [23], “Non-Toxic”; in the data set on Staphylococcus aureus [25], “Non-Toxic”; in the data set on Staphylococcus aureus [30], 5 deltalog10CFU/ml; in the data set with Enterococcus faecalis [31], “Non-Toxic”. In addition, the Activity result in the data set on Staphylococcus aureus [33] was “Non-Toxic”; in the data set on Streptococcus mutans [35], “Non-Toxic”; in data set [38], “Dose-dependent effect”; in the data set on Staphylococcus aureus [40], “Dose-dependent effect”; in the data set with Pseudomonas aeruginosa [42] it was “Non-Toxic”; in the data set on Klebsiella pneumoniae [43], “Toxic”. Besides, the outcome in the data set on Enterococcus faecalis [11], in the data set with Staphylococcus aureus [13], in the data set on Streptococcus mutans [17], with Staphylococcus aureus [20], with Streptococcus pyogenes [24] and with Staphylococcus aureus [26] was Active. The result in the data set on Pseudomonas aeruginosa [29], in the data set with Staphylococcus aureus [32], in the data set on Klebsiella pneumoniae [36] and in the data set on Staphylococcus aureus [39] was Active. Further, the outcome in the data set with Acinetobacter baumannii [12], in the data set on Klebsiella pneumoniae [16], with Pseudomonas aeruginosa [27], in the data set on Escherichia coli [28], in the data set on Pseudomonas aeruginosa [34] and in the data set with Escherichia coli [37] was inactive. For the same compound, the result in the data set on Klebsiella pneumoniae [41] and in the data set with Acinetobacter baumannii [44] was inactive. In addition, in data set [3], the half-maximal inhibitory concentration (IC50) is 47 µM.

For `CCn1cc(C(=O)O)c(=O)c2cc(F)c(N3CCNCC3)cc21` [NORFLOXACIN], the IC50 in [3] was found to be 13.8 µM.

One may read the IC50 as the concentration that gives 50% inhibition.
